Experiment [1] in a line: reduced viability of SK-BR-3 breast cancer cells – cell-based, 24 h, human, pilot screen (AID 572;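 active = viability at or below 10% of carrier control in both of two separate runs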;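 note: compound exposure lasted between 18 and 24 h rather than exactly 24 h; 100% = carrier-treated control wells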). As to conditions: SK-BR-3 viability, CellTiter-Glo luminescence, at 10 µM, stronger effect = lower value. A general note: In ATP-based viability assays light output follows the ATP content of the culture.
A short description of experiment [2]: HUVEC growth inhibition – cell-based, human, primary screen (AID 575;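 active = viability at or below 30% in both replicate assays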;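 note: 100% = median of untreated cell wells with 0.1% DMSO on each plate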). As to conditions: HUVEC proliferation, CellTiter-Glo luminescence, 72 h; at 10 µM; stronger effect = lower value. The method, boiled down: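 System: primary human umbilical vein endothelial cells; Quantity: 1250 endothelial cells in each well; Buffer or medium: supplemented EBM, 2% fetal bovine serum; Doses: one dose, 10 µM final, 0.1% DMSO; Incubation: 72 h compound incubation; Technique: ATP-based CellTiter-Glo luminescent read; Evaluation: percent of median DMSO-control luminescence; Controls: vehicle and MePR control wells.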

Experiment [3] in a line: H69AR cell proliferation blockers – human, duplicate replicates, primary screen (AID 580;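 active = viability at or under a set limit in both replicates, limit being median viability minus 3 SD, cut at about 48% in these data, passing the limit was not always enough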;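 note: 100% = mean luminescence of untreated wells and 0% = no signal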). Particulars: H69AR lung tumor cells viability, ATP luminescence, 72 h; at 10 µM; stronger effect = lower value.
Experiment [4] in a line: MRP1 drug-resistance reversers in H69AR cells – cell-based, doxorubicin co-treatment, pilot screen (AID 601;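 active = viability loss from added drug above about 55%, and viability with drug at most 40%, in both replicates, limit read from the data, passing the limit was not always enough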). As to conditions: CellTiter-Glo, 72 h, at 10 µM; for differential viability (reversal): stronger effect = higher value.
Experiment [5] is described as follows: yeast transport mutant growth inhibition pilot in 384-well plates, post-Golgi transport modulator project (AID 636; in the data active = inhibition above about 31%). As to conditions: absorbance 615 nm, about 18 h, stronger effect = higher value.
The nature of experiment [6]: growth suppression of yeast trafficking mutant, preliminary HTS, modulators of trafficking downstream of Golgi apparatus project, 1536-format plate, OD 615 nm (AID 637). Particulars: yeast transport mutant growth, absorbance 615 nm, 18 h; stronger effect = higher value.
[7] abbreviates: H69AR cells + 2 uM doxorubicin, measured here: viability with 2 uM doxorubicin, stronger effect = lower value.
[8] abbreviates: H69AR cells, compound alone cytotoxicity.

Molecules are shown by their SMILES. The source made the active and inactive calls. Cut-off read from the data, not from the text of the source, unless noted: active = inhibition above about 30%; inactive = the rest.

The term viability denotes a read-out of living cells in per cent, often relative to untreated cells. A word on the inhibition: it is the drop in the measured response relative to a control, in per cent. Turning to `CCOC(=O)C1=C(C)NC(C)=C(C(=O)OC)C1c1cccc([N+](=O)[O-])c1` (centres undefined), the viability in experiment [1] is 68% (inactive); in experiment [2], 58% (inactive); in experiment [3], 83% (inactive); in experiment [4] (setting [7]), 97.7%; in experiment [4] (setting [8]), 83%. The differential viability (reversal) in experiment [4] (H69AR cells + 2 uM doxorubicin) is -14.7% (inactive). In addition, the inhibition in experiment [5] is 5.58% (inactive); in experiment [6], -1.17% (inactive).

Take `COc1cccc(N2CCN(CC(=O)c3c[nH]c4ccc(OC)cc34)CC2C)c1` (centres undefined): the viability in experiment [1] is 104% (inactive); in experiment [2], 83.9% (inactive); in experiment [3], 70.4% (inactive); in experiment [4] (setting [7]) it was 82.1%; in experiment [4] (setting [8]), 70.4%. The differential viability (reversal) in experiment [4] (H69AR cells + 2 uM doxorubicin) was -11.7% (inactive). In addition, the values for the inhibition in experiment [5] and in experiment [6] were -5.33% (inactive) and -1.45% (inactive), respectively.

Take `CCOC(=O)c1oc2cc(OCC(N)=O)ccc2c(=O)c1-c1ccc(OC)c(OC)c1`: the viability was 65% (inactive) in experiment [1]; 88.1% (inactive) in experiment [2]; 99% (inactive) in experiment [3]; 102% in experiment [4] (setting [7]); 99% in experiment [4] (setting [8]). The differential viability (reversal) in experiment [4] (H69AR cells + 2 uM doxorubicin) is -2.63% (inactive). Further, the results for the inhibition in experiment [5] and in experiment [6] were -7.67% (inactive) and -0.55% (inactive), respectively.

For the compound `COc1ccc(Cl)c(NC(=O)NCCN2CCN(c3ccccc3)CC2)c1`, the viability is 102% (inactive) in experiment [1]; 107% (inactive) in experiment [2]; 90.4% (inactive) in experiment [3]; 82% in experiment [4] (setting [7]); 90.4% in experiment [4] (setting [8]). Besides, the differential viability (reversal) in experiment [4] (H69AR cells + 2 uM doxorubicin) is 8.35% (inactive). Also, the inhibition is -2% (inactive) in experiment [5] and 1.27% (inactive) in experiment [6].

With `CCCCN1C(=O)C2C(C(=O)Nc3cccc(OC)c3)C3C=CC2(O3)C1C(=O)NC1CCCCC1C` (centres undefined), the viability in experiment [1] was 101% (inactive); in experiment [2], 82.7% (inactive); in experiment [3], 82.1% (inactive); in experiment [4] (setting [7]), 78.2%; in experiment [4] (setting [8]) it was 82.1%. Besides, the differential viability (reversal) in experiment [4] (H69AR cells + 2 uM doxorubicin) was 3.86% (inactive). Besides, the inhibition in experiment [5] was -2.86% (inactive); in experiment [6], -3.11% (inactive).

Take `Cc1nn(Cc2ccccc2)c(C)c1NC(=O)c1cc(-c2ccco2)on1`: the viability in experiment [1] is 103% (inactive); in experiment [2], 108% (inactive); in experiment [3], 102% (inactive); in experiment [4] (setting [7]), 82.6%; in experiment [4] (setting [8]) it was 102%. Besides, the differential viability (reversal) in experiment [4] (H69AR cells + 2 uM doxorubicin) was 19.6% (inactive). In addition, the inhibition is -5.6% (inactive) in experiment [5] and -0.55% (inactive) in experiment [6].

With `CCCC(CCC)C(=O)NCCN1CCOCC1`, the viability was 118% (inactive) in experiment [1]; 85% (inactive) in experiment [2]; 96.8% (inactive) in experiment [3]; 86.6% in experiment [4] (setting [7]); 96.8% in experiment [4] (setting [8]). Further, in experiment [4] (H69AR cells + 2 uM doxorubicin), the differential viability (reversal) is 10.2% (inactive). Further, the inhibition in experiment [5] is -2.34% (inactive); in experiment [6] it was 4.92% (inactive).

As for `CCOC(=O)Nc1cc(OC)c(OC)cc1Cc1nccc2cc(OC)c(OC)cc12`, the viability in experiment [1] is 113% (inactive); in experiment [2], 95.7% (inactive); in experiment [3], 87.1% (inactive); in experiment [4] (setting [7]), 81.5%; in experiment [4] (setting [8]), 87.1%. In addition, the differential viability (reversal) in experiment [4] (H69AR cells + 2 uM doxorubicin) was 5.61% (inactive). In addition, the inhibition in experiment [5] is -2.05% (inactive); in experiment [6], 28.7% (inactive).

As for `COc1ccc(C(=O)NCCc2nnc(SCc3nc4ccccc4c(=O)[nH]3)n2C)cc1`, the viability is 101% (inactive) in experiment [1]; 67.3% (inactive) in experiment [2]; 83.4% (inactive) in experiment [3]; 73.8% in experiment [4] (setting [7]); 83.4% in experiment [4] (setting [8]). The differential viability (reversal) in experiment [4] (H69AR cells + 2 uM doxorubicin) was 9.63% (inactive). Also, the results for the inhibition in experiment [5] and in experiment [6] were -5.89% (inactive) and 2.42% (inactive), respectively.

Turning to `CC1(C)SC2[C@H](NC(=O)C(NC(=O)N3CCNC3=O)c3ccccc3)C(=O)N2C1C(=O)O` (some centres undefined), the viability was 107% (inactive) in experiment [1]; 80.2% (inactive) in experiment [2]; 95.3% (inactive) in experiment [3]; 93.6% in experiment [4] (setting [7]); 95.3% in experiment [4] (setting [8]). In addition, in experiment [4] (H69AR cells + 2 uM doxorubicin), the differential viability (reversal) was 1.74% (inactive). The inhibition in experiment [5] was 0.26% (inactive); in experiment [6], 2.67% (inactive).

Take `CC(=O)OCC(=O)[C@@]12OC(C)(C)O[C@@H]1C[C@H]1[C@@H]3C[C@H](F)C4=CC(=O)C=C[C@]4(C)[C@@]3(F)[C@@H](O)C[C@@]12C`: the viability in experiment [1] was 104% (inactive); in experiment [2] it was 62.1% (inactive); in experiment [3], 106% (inactive); in experiment [4] (setting [7]), 104%; in experiment [4] (setting [8]) it was 106%. The differential viability (reversal) in experiment [4] (H69AR cells + 2 uM doxorubicin) was 2.31% (inactive). Also, the results for the inhibition in experiment [5] and in experiment [6] were 0.65% (inactive) and -1.83% (inactive), respectively.

For the compound `Brc1ccc2[nH]c3nc(SCCN4CCOCC4)nnc3c2c1`, the viability in experiment [1] is 100% (inactive); in experiment [2] it was 89.8% (inactive); in experiment [3], 87% (inactive); in experiment [4] (setting [7]), 76.2%; in experiment [4] (setting [8]) it was 87%. In experiment [4] (H69AR cells + 2 uM doxorubicin), the differential viability (reversal) was 10.9% (inactive). For the same compound, the inhibition is 2.21% (inactive) in experiment [5] and 11.6% (inactive) in experiment [6].

Regarding `O=C(COc1ccccc1Cl)NCCCN1CCOCC1`, the viability is 98% (inactive) in experiment [1]; 86.9% (inactive) in experiment [2]; 91.3% (inactive) in experiment [3]; 91.9% in experiment [4] (setting [7]); 91.3% in experiment [4] (setting [8]). The differential viability (reversal) in experiment [4] (H69AR cells + 2 uM doxorubicin) was -0.6% (inactive). The inhibition in experiment [5] is 3.15% (inactive); in experiment [6], -2.74% (inactive).

(Values after PubChem BioAssay.)
